Test results from ChEMBL document CHEMBL4364238, “Discovery of BNC375, a Potent, Selective, and Orally Available Type I Positive Allosteric Modulator of α7 nAChRs” (ACS Med Chem Lett, 2019).
Converted amounts (≈) assume the structure as drawn. The source made the active and inactive calls. The calls are words filed in the database; no cut-off is given here.

What was measured:
[1] = biological target: Neuronal acetylcholine receptor subunit alpha-7 (Rattus norvegicus) (UniProt Q05941); assay: Positive allosteric modulator activity at rat alpha7 nAChR expressed in GH4C1 cells assessed as potentiation of acetylcholine response at 3 uM at -70 mV holding potential preincubated for 30 secs followed by co-application with acetylcholine by automated patch clamp assay; type: cell-based
Neuronal acetylcholine receptor subunit alpha-7 (Rattus norvegicus), sequence (Q05941 whole entry): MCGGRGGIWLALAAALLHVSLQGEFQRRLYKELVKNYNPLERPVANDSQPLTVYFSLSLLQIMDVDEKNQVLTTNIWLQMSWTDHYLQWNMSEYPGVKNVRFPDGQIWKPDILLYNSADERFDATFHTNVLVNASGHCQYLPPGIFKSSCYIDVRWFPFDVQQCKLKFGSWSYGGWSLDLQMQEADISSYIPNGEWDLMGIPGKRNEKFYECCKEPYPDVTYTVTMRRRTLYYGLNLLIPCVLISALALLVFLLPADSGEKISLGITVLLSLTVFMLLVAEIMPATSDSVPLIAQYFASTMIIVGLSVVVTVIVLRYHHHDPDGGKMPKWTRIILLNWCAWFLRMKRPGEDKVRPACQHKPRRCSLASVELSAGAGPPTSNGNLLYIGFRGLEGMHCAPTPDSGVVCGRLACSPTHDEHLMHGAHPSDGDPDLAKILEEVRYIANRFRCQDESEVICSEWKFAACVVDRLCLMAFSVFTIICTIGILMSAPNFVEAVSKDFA
Outline: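 Automated planar patch clamp on stable GH4C1 (rat) cell lines expressing rat α7 nAChR; test compound at 3 μM with an EC₂₀ acetylcholine challenge; percent change in peak current versus acetylcholine alone taken as P₃.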

Mus musculus [2] = assay: Reversal of scopolamine-induced memory impairment in mouse assessed as increase in spontaneous alteration at 3 to 30 mg/kg, ip administered with compond and scopolamine at 60 mins snd 30 mins respectively prior to test by T-maze test; type: functional, organism-based
Outline: (§1)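 Mouse T-maze continuous alternation task; reversal of scopolamine-induced loss of spontaneous alternation after ip or oral doses of 3 and 30 mg/kg; significant doses reported.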

[3] = Lipophilicity, log D of the compound at pH 7.4; type: physicochemical; settings: buffer
Mus musculus [4] = assay: Reversal of scopolamine-induced memory impairment in mouse assessed as spontaneous alteration at 3 to 30 mg/kg, po administered with compond and scopolamine at 60 mins and 30 mins respectively prior to test by T-maze test; type: functional, organism-based; outline: as §1
[5] = biological target: Neuronal acetylcholine receptor subunit alpha-7 (Rattus norvegicus) (UniProt Q05941); assay: (§2) Positive allosteric modulatory activity at rat alpha7 nAChR expressed in GH4C1 cells assessed as AUC of potentiation of acetylcholine response at 3 uM at -70 mV holding potential preincubated for 30 secs followed by co-application with acetylcholine by manual patch clamp assay relative to potentiation of current response; type: cell-based
Outline: (§3)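 Conventional manual patch-clamp with a fast-application system on stable GH4C1 cells expressing rat α7 nAChR; currents evoked by acetylcholine with and without test compound; peak-current change relative to acetylcholine alone gives potentiation (P₃ at 3 μM; concentration–response for EC₅₀ and Pmax).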

[6] = Solubility of the compound at pH 6.5; type: physicochemical; settings: buffer
[7] = biological target: Neuronal acetylcholine receptor subunit alpha-7 (Rattus norvegicus) (UniProt Q05941); assay: Positive allosteric modulatory activity at rat alpha7 nAChR expressed in GH4C1 cells assessed as potentiation of acetylcholine response at 3 uM at -70 mV holding potential preincubated for 30 secs followed by co-application with acetylcholine by manual patch clamp assay; type: cell-based; outline: as §3
[8] = Apparent permeability in human Caco2 cells; type: ADME, cell-based; settings: Caco-2
[9] = Plasma clearance in Sprague-Dawley rat at 4 mg/kg administered as single IV bolus dose; type: ADME, organism-based
Outline: (§4)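 Single IV bolus of 4.0 mg/kg in male Sprague–Dawley rats; dosing solution 1.1 mg/mL in saline-based vehicle with 0.1 M hydroxypropyl-β-cyclodextrin and 10% (v/v) DMSO; plasma pharmacokinetic parameters derived.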

[10] = Half life in Sprague-Dawley rat plasma at 4 mg/kg administered as single IV bolus dose; type: ADME, organism-based; outline: as §4
[11] = biological target: Neuronal acetylcholine receptor subunit alpha-7 (Rattus norvegicus) (UniProt Q05941); assay: Positive allosteric modulatory activity at rat alpha7 nAChR expressed in GH4C1 cells assessed as AUC of potentiation of peak current at -70 mV holding potential preincubated for 30 secs followed by co-application with acetylcholine by manual patch clamp assay relative to peak current potentiation; type: cell-based; outline: as §3
[12] = Volume of distribution at steady state in Sprague-Dawley rat at 4 mg/kg administered as single IV bolus dose; type: ADME, organism-based; settings: in vivo, read-out: Vdss; outline: as §4
[13] = Oral bioavailability in Sprague-Dawley rat; type: ADME, organism-based; settings: in vivo
Mus musculus [14] = assay: Reversal of scopolamine-induced memory impairment in mouse assessed as increase in spontaneous alteration at 3 mg/kg, po administered with compond and scopolamine at 60 mins and 30 mins respectively prior to test by T-maze test; type: functional; settings: read-out: INH
Outline: (§5)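 Mouse T-maze continuous alternation task with scopolamine-induced impairment of spontaneous alternation; compound given orally in saline-based vehicle with 25% Cremophor ELP over 0.003–10.0 mg/kg; group means compared by one-way ANOVA then Fisher's PLSD, p < 0.05 significant.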

[15] = biological target: Neuronal acetylcholine receptor subunit alpha-7 (Rattus norvegicus, UniProt Q05941); assay: Positive allosteric modulatory activity at rat alpha7 nAChR expressed in GH4C1 cells assessed as potentiation of acetylcholine response at -70 mV holding potential preincubated for 30 secs followed by co-application with acetylcholine by manual patch clamp assay; type: cell-based; outline: as §3
Neuronal acetylcholine receptor subunit alpha-7, sequence (Q05941 whole entry): as above

[16] = Stability in mouse liver microsomes assessed as hepatic extraction ratio at 1 uM measured for 45 mins by LC-MS/MS analysis; type: ADME, Microsome; settings: read-out: ERH
[17] = Dose normalized AUC (0 to infinity) in Sprague-Dawley rat at 4 mg/kg administered as single IV bolus dose; type: ADME, organism-based; settings: in vivo; outline: as §4
Mus musculus [18] = assay: Reversal of scopolamine-induced memory impairment in mouse assessed as increase in spontaneous alteration at 1 mg/kg, po administered with compond and scopolamine at 60 mins and 30 mins respectively prior to test by T-maze test; type: functional; settings: read-out: INH; outline: as §5
Mus musculus [19] = assay: Reversal of scopolamine-induced memory impairment in mouse assessed as increase in spontaneous alteration at 0.003 mg/kg, po administered with compond and scopolamine at 60 mins and 30 mins respectively prior to test by T-maze test; type: functional; outline: as §5
[20] = biological target: Neuronal acetylcholine receptor subunit alpha-7 (Rattus norvegicus) (UniProt Q05941); assay: as §2, with “automated” for “manual”; type: cell-based
[21] = Stability in human liver microsomes assessed as hepatic extraction ratio at 1 uM measured for 45 mins by LC-MS/MS analysis; type: ADME, Microsome; settings: read-out: ERH
[22] = Solubility of the compound at pH 2; type: physicochemical; settings: buffer
Mus musculus [23] = assay: Reversal of scopolamine-induced memory impairment in mouse assessed as increase in spontaneous alteration at 0.03 mg/kg, po administered with compond and scopolamine at 60 mins and 30 mins respectively prior to test by T-maze test; type: functional; outline: as §5
[24] = biological target: Neuronal acetylcholine receptor subunit alpha-7 (Rattus norvegicus) (UniProt Q05941); assay: Positive allosteric modulatory activity at rat alpha7 nAChR expressed in GH4C1 cells assessed as potentiation of peak current at -70 mV holding potential preincubated for 30 secs followed by co-application with acetylcholine by manual patch clamp assay relative to acetylcholine-induced peak current; type: cell-based; outline: as §3
Mus musculus [25] = assay: Reversal of scopolamine-induced memory impairment in mouse assessed as increase in spontaneous alteration at 0.3 mg/kg, po administered with compond and scopolamine at 60 mins and 30 mins respectively prior to test by T-maze test; type: functional; outline: as §5
Mus musculus [26] = assay: Reversal of scopolamine-induced memory impairment in mouse assessed as percentage of increase in spontaneous alteration at 10 mg/kg, po administered with compond and scopolamine at 60 mins snd 30 mins respectively prior to test by T-maze test; type: functional; settings: read-out: INH; outline: as §5

## CC1(C)C(CNc2cncc(F)c2)C1c1ccc(S(N)(=O)=O)cc1 (racemic)
[1]
  Activity: 3000%

## CC1(C)C(CNc2ccc(N3CCOCC3)cc2)C1c1ccc(S(N)(=O)=O)cc1 (racemic)
[1]
  Activity: < 100%

## COc1ccc(Cl)cc1NC(=O)C1C(c2ccc(S(N)(=O)=O)cc2)C12CCCC2 (racemic)
Mus musculus [2]
  inhibition: Active
[3]
  logD: 4.2
[1]
  Activity: 710%
Mus musculus [4]
  inhibition: inactive
[5]
  Ratio: 5.6
[6]
  solubility: 1.6 to 3.1 µg/mL (≈ 3.68 to 7.13 µM)
[7]
  Activity: 360%

## CCOc1ccc(Cl)cc1NC(=O)C1C(c2ccc(S(N)(=O)=O)cc2)C1(C1CCCCC1)C1CCCCC1 (configuration not stated)
[1]
  Activity: Active

## CC1(C)C(CNc2ccc(F)cc2OC(F)F)C1c1ccc(S(N)(=O)=O)cc1 (racemic)
[1]
  Activity: 3360%

## CCOc1ccc(Cl)cc1NC(=O)C1C(c2ccc(S(N)(=O)=O)cc2)C1(CC)CC (configuration not stated)
[1]
  Activity: Active

## COc1ccc(Cl)cc1NC[C@@H]1[C@@H](c2ccc(S(N)(=O)=O)cc2)C1(C)C
[8]
  Papp: 110 nm/s
[9]
  clearance: 2.1 L/h/kg
[10]
  half-life: 1.2 h
[11]
  Ratio: 1.7
[12]
  Vd: 1.8 L/kg
[3]
  logD: 4.2
[13]
  bioavailability: 62%
Mus musculus [14]
  percent reversal of scopolamine-induced memory impairment at 3 mg/kg: 78%
[15]
  EC50: 1.9 µM
[16]
  hepatic extraction ratio at 0.75 h, 1 µM: 0.79
[17]
  AUC/dose: 1.2 µM·h/mg
Mus musculus [18]
  percent reversal of scopolamine-induced memory impairment (increase in spontaneous alternation) at 1 mg/kg: 78%
[1]
  Activity: 1160%
Mus musculus [19]
  inhibition in vivo at 0.003 mg/kg: -9%
[20]
  Ratio: 3.1
[21]
  hepatic extraction ratio at 0.75 h, 1 µM: 0.84
[6]
  solubility: 1.6 to 3.1 µg/mL (≈ 4.05 to 7.85 µM)
[22]
  solubility: > 100 µg/mL
Mus musculus [23]
  inhibition in vivo at 0.03 mg/kg: 51%
[24]
  Emax: 1570%
Mus musculus [25]
  inhibition in vivo at 0.3 mg/kg: 62%

## COc1ccc(Cl)cc1NC(=O)C1C(c2ccc(S(N)(=O)=O)cc2)C1(C)C (racemic)
Mus musculus [2]
  inhibition: Active
[3]
  logD: 3.7
[1]
  Activity: 660%
[5]
  Ratio: 5.6
[6]
  solubility: 3.1 to 6.3 µg/mL (≈ 7.58 to 15.4 µM)
[7]
  Activity: 420%

## Cc1ncccc1NCC1C(c2ccc(S(N)(=O)=O)cc2)C1(C)C (racemic)
[1]
  Activity: 130%

## CC(C)(C)c1cc(NCC2C(c3ccc(S(N)(=O)=O)cc3)C2(C)C)no1 (racemic)
[1]
  Activity: < 100%

## CC1(C)[C@H](CNc2ccc(F)cc2OC(F)F)[C@H]1c1ccc(S(N)(=O)=O)cc1
Mus musculus [14]
  percent reversal of scopolamine-induced memory impairment at 3 mg/kg: 8%
Mus musculus [26]
  percent increase in spontaneous alternation at 10 mg/kg: 41%
Mus musculus [18]
  percent reversal of scopolamine-induced memory impairment (increase in spontaneous alternation) at 1 mg/kg: 28%
[1]
  Activity: 170%

## Cc1cc(F)c(Cl)cc1NCC1C(c2ccc(S(N)(=O)=O)cc2)C1(C)C (racemic)
[1]
  Activity: 9230%

## CC1(C)C(CNc2cccc(N3CCOCC3)c2)C1c1ccc(S(N)(=O)=O)cc1 (racemic)
[1]
  Activity: 460%

## Cc1cc(F)ccc1NC[C@H]1[C@H](c2ccc(S(N)(=O)=O)cc2)C1(C)C
[1]
  Activity: 17600%

## Cc1ccc(F)cc1NC[C@H]1[C@H](c2ccc(S(N)(=O)=O)cc2)C1(C)C
[1]
  Activity: 17400%

## Cc1ccc(F)cc1NC[C@@H]1[C@@H](c2ccc(S(N)(=O)=O)cc2)C1(C)C
Mus musculus [14]
  percent reversal of scopolamine-induced memory impairment at 3 mg/kg: 0%
Mus musculus [26]
  percent increase in spontaneous alternation at 10 mg/kg: 10%
Mus musculus [18]
  percent reversal of scopolamine-induced memory impairment (increase in spontaneous alternation) at 1 mg/kg: -9%
[1]
  Activity: 460%

## Cc1cc(F)c(F)cc1NC[C@H]1[C@H](c2ccc(S(N)(=O)=O)cc2)C1(C)C
Mus musculus [14]
  percent reversal of scopolamine-induced memory impairment at 3 mg/kg: -15%
Mus musculus [26]
  percent increase in spontaneous alternation at 10 mg/kg: -5%
Mus musculus [18]
  percent reversal of scopolamine-induced memory impairment (increase in spontaneous alternation) at 1 mg/kg: -13%
[1]
  Activity: 8930%
